# High-throughput results as filed in PubChem.
# A1 apoptosis 2: compounds inhibiting A1, read as caspase activation | MEF A1-2A-BIM cells, caspase-Glo luminescence, 3 h; percent of clofoctol response, DMSO zero | caspase activation, % (concentration not given with the values) | 24,000 tested, under 10 active | AID 2465; in the data active means caspase activation above about 5.9%
#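 Material: mouse embryonic fibroblasts co-expressing A1 and BIM (A1-2A-BIM), primed for A1 dependence / Quantity: 2500 cells/well / Buffer or medium: RPMI-1640 growth medium with 10% FBS / Doses: 50 nL compound per well, pinned / Schedule: 3 h compound exposure at 37 °C / Signal: Caspase-Glo luminescence (DEVD substrate) / Measure: Caspase-3/7 activation, seen as rise in luminescence signal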
# T cruzi HTS: intracellular Trypanosoma cruzi inhibition; intracellular Trypanosoma cruzi in host cells, plate reader; activity score (inhibition), % at 5.01 µM; 4.9% of 22,000 active; AID 651903; in the data active means activity score above about 55%;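 further: parasites and compound incubated about four days before reading; 0% = median of neutral control wells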
# INS-1E ATP HTS: rescue of cytokine-induced death in INS-1E beta cells; 0.1% of 20,000 active; INS-1E cytokine-induced death, ATP luminescence, 48 h; normalised: neutral wells 0, positive control 100; protection from cytokine-induced ATP loss, % at 10 µM; AID 488910;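 active means mean replicate protection from cytokine-induced ATP loss at least 50% and at least 75% of replicates each reaching 50%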
#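 Assay system: INS-1E rat insulinoma cells. Amount: 8000 cells per well. Medium: phenol-red-free RPMI with 5% fetal bovine serum. Reagent: IL-1β, TNF-α and IFN-γ cytokine mix. Doses: one compound concentration, pin transfer. Schedule: 48 h co-treatment, 10 min post-lysis read. Detection: CellTiter-Glo luminescence measuring cellular ATP.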
# Numbers without * were called inactive; u = inconclusive; x = no result given. The sample as a whole holds a higher share of hits than the screen did.
SMILES,A1 apoptosis 2,T cruzi HTS,INS-1E ATP HTS
O=C(N/N=C/c1cccc2ccccc12)c1ccccc1O,-3,-11,-30
C[C@@H]1CN([C@@H](C)CO)C(=O)Cc2cc(NC(=O)Nc3ccc(F)cc3)ccc2O[C@@H]1CN(C)Cc1ccc(C(=O)Nc2ccccc2N)cc1,x,63*,-6
COc1ccc(/C=N/NC(=O)c2ccc(C(=O)NO)cc2)cc1O,-1,x,x
COC(=O)CCCCCCC(=O)N/N=C\c1cccnc1Br,0,-4,8
CCOC(=O)[C@@H]1CCCCN1C(=O)C(=O)OC,1,x,x
COc1ccc(CN(C)C[C@H]2Oc3ccc(NC(=O)Cc4cn(C)c5ccccc45)cc3CC(=O)N([C@@H](C)CO)C[C@H]2C)cc1,0,32,-9
COc1ccc(NC(=O)Nc2cccc3c2O[C@H](CN(C)Cc2ccc(C(F)(F)F)cc2)[C@H](C)CN([C@@H](C)CO)C3=O)cc1,0,-11,-10
C[C@@H]1CN([C@H](C)CO)C(=O)Cc2cc(NS(=O)(=O)c3ccc(Cl)cc3)ccc2O[C@@H]1CN(C)Cc1ccc2c(c1)OCO2,x,60*,-11
COC(=O)CCCCCCC(=O)N/N=C/c1ccc(OC)c(O)c1,-1,3,9
C[C@@H]1CN([C@H](C)CO)C(=O)c2cccc(NC(=O)c3ccc(-c4nccs4)cc3)c2O[C@@H]1CN(C)Cc1ccc(Oc2ccccc2)cc1,x,42,-52
COC(=O)CCCCCCC(=O)N/N=C/c1nc[nH]c1C,1,-9,11
C[C@H](CO)N1C[C@H](C)[C@H](CN(C)Cc2ccc(Oc3ccccc3)cc2)Oc2c(NC(=O)Nc3ccc4c(c3)OCO4)cccc2C1=O,-1,78*,-46
C[C@@H]1CN([C@H](C)CO)C(=O)c2cccc(NC(=O)Nc3ccc(C(F)(F)F)cc3)c2O[C@@H]1CN(C)Cc1ccc(Cl)c(Cl)c1,-1,85*,-64
C[C@@H]1CN([C@H](C)CO)C(=O)Cc2cc(NC(=O)Cc3cn(C)c4ccccc34)ccc2O[C@H]1CN(C)Cc1ccc(Oc2ccccc2)cc1,x,78*,-20
C[C@@H]1CN([C@H](C)CO)C(=O)c2cccc(NC(=O)c3cnccn3)c2O[C@H]1CN(C)Cc1ccc(C(=O)Nc2ccccc2N)cc1,x,54,-12
C[C@@H]1CN([C@H](C)CO)C(=O)Cc2cc(NS(=O)(=O)c3ccc(Cl)cc3)ccc2O[C@H]1CN(C)CC1CCCCC1,0,65*,-20
COc1ccc(CN(C)C[C@H]2OCCCC[C@H](C)Oc3ccc(NC(=O)Nc4ccc(C(F)(F)F)cc4)cc3C(=O)N([C@H](C)CO)C[C@@H]2C)cc1,1,x,x
C[C@@H]1CN([C@H](C)CO)C(=O)c2cccc(NC(=O)Nc3ccccc3)c2O[C@H]1CN(C)Cc1ccc(C(F)(F)F)cc1,0,33,-18
COC(=O)CCCCCCC(=O)N/N=C/c1ccccc1C(=O)O,x,-22,7
Cc1ccc(S(=O)(=O)Nc2cccc3c2O[C@@H](CN(C)Cc2ccc(C(=O)Nc4ccccc4N)cc2)[C@@H](C)CN([C@H](C)CO)C3=O)cc1,0,57*,5
O=C(O)CCCCCCC(=O)N/N=C/C1CCCCC1,1,-25,15
C[C@H](CO)N1C[C@H](C)[C@@H](CN(C)Cc2ccc(C(F)(F)F)cc2)Oc2ccc(NS(=O)(=O)c3cccs3)cc2C1=O,-1,60*,-12
O=C(N/N=C/c1cc(Cl)cc(Cl)c1O)c1ccccc1O,-10,73*,-115
C=CCOC(=O)C(=O)/C=C/C(C)(C)C,0,x,x
C[C@@H]1CN([C@@H](C)CO)C(=O)c2cc(NC(=O)Nc3ccc(C(F)(F)F)cc3)ccc2O[C@H]1CN(C)CC1CCCCC1,1,40,-22
SMILES,A1 apoptosis 2,T cruzi HTS,INS-1E ATP HTS
COc1ccc(CN(C)C[C@@H]2Oc3ccc(NC(=O)Cc4ccccc4)cc3CC(=O)N([C@H](C)CO)C[C@H]2C)cc1,-1,54,9
C[C@@H]1CN([C@H](C)CO)C(=O)Cc2cc(NS(=O)(=O)c3ccc(Cl)cc3)ccc2O[C@@H]1CN(C)S(=O)(=O)c1ccc(F)cc1,x,67*,3
C[C@@H]1CN([C@H](C)CO)C(=O)Cc2cc(NS(=O)(=O)c3ccccc3)ccc2O[C@@H]1CN(C)Cc1ccc(Oc2ccccc2)cc1,-1,71*,-23
C[C@@H]1CCCCO[C@@H](CN(C)CC2CCCCC2)[C@@H](C)CN([C@@H](C)CO)C(=O)c2cc(NS(=O)(=O)c3cn(C)cn3)ccc2O1,0,x,x
C[C@H]1CN([C@@H](C)CO)C(=O)Cc2cc(NC(=O)C3CCCCC3)ccc2O[C@@H]1CN(C)Cc1ccc(Oc2ccccc2)cc1,x,59*,-29
C[C@@H]1CCCCO[C@@H](CN(C)CC2CCCCC2)[C@H](C)CN([C@H](C)CO)C(=O)c2cc(NC(=O)Nc3ccc(C(F)(F)F)cc3)ccc2O1,8.3*,x,x
C[C@@H]1CN([C@H](C)CO)C(=O)Cc2cc(NC(=O)Nc3cccc4ccccc34)ccc2O[C@@H]1CN(C)Cc1ccc(-c2ccccc2)cc1,1,u,-2
C[C@H](CO)N1C[C@H](C)[C@@H](CN(C)C(=O)Nc2ccc3c(c2)OCO3)Oc2ccc(NC(=O)Nc3ccccc3)cc2C1=O,x,2,1
C[C@H](CO)N1C[C@H](C)[C@H](CN(C)Cc2ccc3c(c2)OCO3)Oc2ccc(NC(=O)Nc3ccc(C(F)(F)F)cc3)cc2CC1=O,0,74*,-35
C[C@@H]1CN([C@@H](C)CO)C(=O)c2cc(NC(=O)Nc3ccc(C(F)(F)F)cc3)ccc2O[C@@H]1CN(C)Cc1ccc(-c2ccccc2)cc1,x,64*,-34
C[C@H]1CN([C@@H](C)CO)C(=O)c2cc(NC(=O)Nc3cccc4ccccc34)ccc2O[C@H]1CN(C)Cc1ccc2c(c1)OCO2,-1,61*,-15
C[C@H](CO)N1C[C@H](C)[C@H](CN(C)C)Oc2ncc(C#CCN(C)C)cc2C1=O,x,-15,x
Cc1ccccc1/C=N/NC(=O)c1cccc(C(=O)NO)c1,-2,-20,-3
O=C(NO)c1cccc(C(=O)N/N=C/c2ccc(O)c(F)c2)c1,x,-14,0
C[C@H](CO)N1C[C@H](C)[C@H](CN(C)Cc2ccc(Oc3ccccc3)cc2)Oc2ccc(NC(=O)Nc3ccc(C(F)(F)F)cc3)cc2CC1=O,2,64*,-52
C[C@@H]1CN([C@H](C)CO)C(=O)c2cccc(NC(=O)CCCCCC(=O)Nc3ccccc3N)c2O[C@@H]1CN(C)CC1CC1,0,-19,-9
C[C@@H]1CN([C@@H](C)CO)C(=O)c2cc(NC(=O)Nc3ccc(C(F)(F)F)cc3)ccc2O[C@@H](C)CCCCO[C@@H]1CN(C)CC1CCCCC1,-1,x,x
